Laboratory results as given in ChEMBL document CHEMBL4346663, “N-Cinnamoylanthranilates as human TRPA1 modulators: Structure-activity relationships and channel binding sites” (Eur J Med Chem, 2019).
Calls of active or inactive are those of the source. No cut-off for these calls is given here.

Tests used:
[1] = test system: Transient receptor potential cation channel subfamily A member 1 (Homo sapiens), O75762 [F909A]; assay: Agonist activity at human TRPA1 Phe909Ala mutant expressed in HEK293 cells assessed as Ca2+ influx […] fluorescence assay; assay type: cell-based
Chain of Transient receptor potential cation channel subfamily A member 1 (Homo sapiens), O75762 [F909A] (O75762 whole entry F909A): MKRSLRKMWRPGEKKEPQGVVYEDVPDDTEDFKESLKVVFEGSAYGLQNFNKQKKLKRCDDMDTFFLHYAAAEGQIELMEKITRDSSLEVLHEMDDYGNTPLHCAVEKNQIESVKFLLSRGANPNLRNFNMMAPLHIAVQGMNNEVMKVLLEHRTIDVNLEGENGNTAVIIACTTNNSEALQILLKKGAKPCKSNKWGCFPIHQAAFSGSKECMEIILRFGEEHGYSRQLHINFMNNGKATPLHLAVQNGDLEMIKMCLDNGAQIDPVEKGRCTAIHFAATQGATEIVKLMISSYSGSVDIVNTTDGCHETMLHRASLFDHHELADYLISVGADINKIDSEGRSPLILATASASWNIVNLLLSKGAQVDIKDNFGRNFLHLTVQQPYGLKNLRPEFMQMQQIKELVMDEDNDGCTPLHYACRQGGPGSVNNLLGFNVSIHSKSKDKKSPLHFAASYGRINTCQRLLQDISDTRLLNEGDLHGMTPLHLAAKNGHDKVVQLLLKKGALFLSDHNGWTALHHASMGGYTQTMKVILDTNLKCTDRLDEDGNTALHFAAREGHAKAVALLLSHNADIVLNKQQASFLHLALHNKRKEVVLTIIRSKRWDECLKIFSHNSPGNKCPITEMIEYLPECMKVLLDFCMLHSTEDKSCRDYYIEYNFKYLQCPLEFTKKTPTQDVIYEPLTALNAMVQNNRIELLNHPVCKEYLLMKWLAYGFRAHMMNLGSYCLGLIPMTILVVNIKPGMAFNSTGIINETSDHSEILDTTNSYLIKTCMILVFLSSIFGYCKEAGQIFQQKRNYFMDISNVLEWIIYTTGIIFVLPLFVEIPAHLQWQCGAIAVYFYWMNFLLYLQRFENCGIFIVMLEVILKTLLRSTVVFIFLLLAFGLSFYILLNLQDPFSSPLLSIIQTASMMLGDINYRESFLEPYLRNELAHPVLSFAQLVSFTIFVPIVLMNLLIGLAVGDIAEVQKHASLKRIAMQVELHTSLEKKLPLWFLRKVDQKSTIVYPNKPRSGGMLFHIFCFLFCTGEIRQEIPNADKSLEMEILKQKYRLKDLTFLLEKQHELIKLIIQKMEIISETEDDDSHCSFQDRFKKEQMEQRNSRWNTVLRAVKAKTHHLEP
Outline: (§1)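 HEK293 cells stably expressing hTRPA1 point mutants (C621A, F909A or F944A), single-cell cloned under G418 selection. Cells plated on poly-D-lysine for 48 h, loaded with Fluo-4AM 2 µM for 45 min at room temperature. FlexStation read (ex 485/em 538 nm): 20 s baseline, compound added, calcimycin added at 180 s. Response expressed as % calcimycin from ΔRFU, vehicle-subtracted, and compared with wild-type hTRPA1 cells.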

[2] = biological target: T1, Transient receptor potential cation channel subfamily A member 1 (Homo sapiens, UniProt O75762); assay: Agonist activity at human TRPA1 expressed in HEK293 cells assessed as increase in calcium influx by Fluo-4-AM dye based fluorescence assay; assay type: cell-based
T1 sequence (O75762 whole entry): as the sequence (O75762 whole entry F909A) above, with A909F counted along it
Outline: (§2)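 Stably transfected hTRPA1- or hTRPM8-HEK293 cells on poly-D-lysine plates for 48 h, loaded with Fluo-4AM (2 µM, 45 min, dark, room temperature), in isotonic HEPES buffer pH 7.4. FlexStation 240 s run: 20 s baseline, compound added, calcimycin added at 180 s. ΔRFU expressed as % calcimycin, DMSO-subtracted. Screening N = 3. Dose-response curves fitted for logEC50 (N = 3 in duplicate or triplicate).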

[3] = biological target: Transient receptor potential cation channel subfamily A member 1 (Mus musculus, UniProt Q8BLA8); assay: Agonist activity at mouse TRPA1 expressed in CHO cells assessed as increase in calcium influx by patch clamp electrophysiology method; assay type: cell-based
Chain of Transient receptor potential cation channel subfamily A member 1 (Mus musculus, UniProt Q8BLA8) (Q8BLA8 whole entry): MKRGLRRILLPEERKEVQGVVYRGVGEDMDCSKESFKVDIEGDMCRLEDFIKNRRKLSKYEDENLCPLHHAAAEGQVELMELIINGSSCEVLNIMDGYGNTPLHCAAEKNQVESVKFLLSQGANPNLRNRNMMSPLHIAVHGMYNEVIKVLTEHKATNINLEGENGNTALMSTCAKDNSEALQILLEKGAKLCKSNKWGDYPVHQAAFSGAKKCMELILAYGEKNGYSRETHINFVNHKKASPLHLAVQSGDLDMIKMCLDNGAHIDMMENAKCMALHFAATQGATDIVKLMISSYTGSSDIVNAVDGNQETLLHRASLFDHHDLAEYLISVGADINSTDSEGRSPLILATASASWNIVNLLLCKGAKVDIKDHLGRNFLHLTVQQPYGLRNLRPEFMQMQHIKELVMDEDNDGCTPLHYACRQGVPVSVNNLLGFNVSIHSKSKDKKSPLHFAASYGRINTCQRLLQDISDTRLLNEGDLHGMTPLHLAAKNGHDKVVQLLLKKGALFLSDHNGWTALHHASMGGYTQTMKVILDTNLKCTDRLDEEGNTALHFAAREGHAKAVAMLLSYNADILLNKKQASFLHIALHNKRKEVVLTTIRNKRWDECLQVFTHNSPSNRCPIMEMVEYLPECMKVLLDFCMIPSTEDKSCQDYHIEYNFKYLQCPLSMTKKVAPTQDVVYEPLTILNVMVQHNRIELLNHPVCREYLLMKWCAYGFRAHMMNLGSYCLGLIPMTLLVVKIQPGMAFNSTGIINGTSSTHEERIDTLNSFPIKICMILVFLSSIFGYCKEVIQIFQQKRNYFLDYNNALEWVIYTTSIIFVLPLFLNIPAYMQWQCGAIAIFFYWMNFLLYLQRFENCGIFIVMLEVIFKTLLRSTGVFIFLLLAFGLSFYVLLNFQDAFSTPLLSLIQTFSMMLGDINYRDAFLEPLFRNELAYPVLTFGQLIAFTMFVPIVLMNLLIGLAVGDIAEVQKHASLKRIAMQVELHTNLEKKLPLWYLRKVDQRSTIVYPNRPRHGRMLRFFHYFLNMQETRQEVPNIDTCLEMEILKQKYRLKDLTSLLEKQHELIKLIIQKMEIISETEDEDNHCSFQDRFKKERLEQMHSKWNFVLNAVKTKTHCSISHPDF

[4] = test system: Transient receptor potential cation channel subfamily A member 1 (Homo sapiens), O75762 [F909A]; assay: Antagonist activity at human TRPA1 Phe909Ala mutant expressed in HEK293 cells assessed as Ca2+ influx at 100 uM by fluorescence assay; assay type: cell-based
Outline: (§3)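 hTRPA1 F909A or F944A mutant HEK293 stable clones, loaded with Fluo-4AM (2 µM, 45 min, room temperature). Compound pre-incubated 10 min before the standard agonist was added. FlexStation fluorescence (485/538 nm). ΔRFU normalized to the standard agonist response set at 100 %, after DMSO vehicle subtraction.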

[5] = biological target: T1, Transient receptor potential cation channel subfamily A member 1; assay: Antagonist activity at human TRPA1 expressed in HEK293 cells assessed as inhibition of CA-induced increase in calcium influx incubated for 10 mins prior to CA addition by Fluo-4-AM dye based fluorescence assayy; assay type: cell-based
[6] = test system: Transient receptor potential cation channel subfamily A member 1 (Homo sapiens), O75762 [F944A]; assay: Antagonist activity at human TRPA1 Phe944Ala mutant expressed in HEK293 cells assessed as Ca2+ influx at 100 uM by fluorescence assay; assay type: cell-based; outline: as §3
Chain of Transient receptor potential cation channel subfamily A member 1 (Homo sapiens), O75762 [F944A] (O75762 whole entry F944A): as the sequence (O75762 whole entry F909A) above, with A909F, F944A counted along it

[7] = Dissociation constant, pKa of the compound at pH 7.4; assay type: physicochemical
[8] = biological target: T1, Transient receptor potential cation channel subfamily A member 1; assay: Irreversible desensitizing activity at human TRPA1 expressed in HEK293 cells assessed as CA-induced increase in Ca2+ influx at >30 uM pretreated with compound followed by drug wash-out and CA challenge by Fluo-4-AM dye based fluorescence assay; assay type: cell-based
Outline: (§4)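 hTRPA1-HEK293 cells loaded with Fluo-4AM were pre-incubated with compound, then washed and resuspended in fresh assay buffer. The response to cinnamaldehyde (30 µM) was then measured by FlexStation calcium fluorescence.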

[9] = biological target: T2, Transient receptor potential cation channel subfamily M member 8 (Homo sapiens, UniProt Q7Z2W7); assay: Agonist activity at human TRPM8 expressed in HEK293 cells assessed as increase in calcium influx at 100 uM by Fluo-4-AM dye based fluorescence assay relative to calcimycin; assay type: cell-based; outline: as §2
Target sequence in this assay (Q7Z2W7 whole entry, looked up): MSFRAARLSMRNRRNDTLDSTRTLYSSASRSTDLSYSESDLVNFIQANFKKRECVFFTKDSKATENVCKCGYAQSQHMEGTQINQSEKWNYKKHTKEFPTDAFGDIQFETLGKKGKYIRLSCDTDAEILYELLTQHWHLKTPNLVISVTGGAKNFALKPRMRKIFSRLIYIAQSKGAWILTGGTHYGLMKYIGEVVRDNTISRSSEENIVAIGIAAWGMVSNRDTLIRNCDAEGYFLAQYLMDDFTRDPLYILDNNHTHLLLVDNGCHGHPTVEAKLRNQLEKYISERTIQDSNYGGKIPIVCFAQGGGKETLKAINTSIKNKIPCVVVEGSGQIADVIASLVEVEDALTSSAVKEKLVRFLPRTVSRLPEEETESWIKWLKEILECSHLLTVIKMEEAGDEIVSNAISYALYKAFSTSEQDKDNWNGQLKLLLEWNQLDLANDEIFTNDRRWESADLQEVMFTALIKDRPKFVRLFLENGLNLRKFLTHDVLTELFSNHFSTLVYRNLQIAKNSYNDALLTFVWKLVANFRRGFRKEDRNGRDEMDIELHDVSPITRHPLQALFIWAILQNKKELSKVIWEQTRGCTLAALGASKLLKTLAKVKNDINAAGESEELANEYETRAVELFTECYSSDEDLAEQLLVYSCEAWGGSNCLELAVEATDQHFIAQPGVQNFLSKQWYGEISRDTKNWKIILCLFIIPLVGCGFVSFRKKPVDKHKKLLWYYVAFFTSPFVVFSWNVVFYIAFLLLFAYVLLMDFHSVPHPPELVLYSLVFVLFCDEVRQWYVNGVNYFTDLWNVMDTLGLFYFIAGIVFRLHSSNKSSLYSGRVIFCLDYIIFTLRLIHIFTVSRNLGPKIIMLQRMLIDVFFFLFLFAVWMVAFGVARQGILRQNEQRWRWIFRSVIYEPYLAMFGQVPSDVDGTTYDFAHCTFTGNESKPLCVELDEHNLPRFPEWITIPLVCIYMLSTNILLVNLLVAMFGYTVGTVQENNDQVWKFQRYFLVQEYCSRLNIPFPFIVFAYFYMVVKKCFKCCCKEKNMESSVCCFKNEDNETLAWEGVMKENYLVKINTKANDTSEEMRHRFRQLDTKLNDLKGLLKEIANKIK

[10] = biological target: T1, Transient receptor potential cation channel subfamily A member 1; assay: Reversible desensitizing activity at human TRPA1 expressed in HEK293 cells assessed as CA-induced increase in Ca2+ influx up to 30 uM pretreated with compound followed by drug wash-out and CA challenge by Fluo-4-AM dye based fluorescence assay; assay type: cell-based; outline: as §4
[11] = biological target: T2, Transient receptor potential cation channel subfamily M member 8; assay: Agonist activity at human TRPM8 expressed in HEK293 cells assessed as increase in calcium influx at 30 uM by Fluo-4-AM dye based fluorescence assay relative to calcimycin; assay type: cell-based; outline: as §2
Target sequence in this assay (Q7Z2W7 whole entry, looked up): as above

[12] = biological target: T1, Transient receptor potential cation channel subfamily A member 1; assay: Agonist activity at human TRPA1 expressed in HEK293 cells assessed as increase in calcium influx at 30 uM by Fluo-4-AM dye based fluorescence assay relative to calcimycin; assay type: cell-based; outline: as §2
[13] = biological target: T1, Transient receptor potential cation channel subfamily A member 1; assay: Antagonist activity at human TRPA1 expressed in HEK293 cells assessed as increase in calcium influx at 100 uM incubated for 10 mins prior to CA addition by Fluo-4-AM dye based fluorescence assay relative to CA; assay type: cell-based; set-up: scale not given: the % may be the effect or the level left
Outline: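 hTRPA1-HEK293 cells loaded with Fluo-4AM (2 µM). Compound pre-incubated 10 min, then cinnamaldehyde standard agonist added. FlexStation read, ex 485/em 538 nm. ΔRFU normalized to the CA response set at 100 % after DMSO vehicle subtraction. N = 3. logIC50 taken from dose-response fits.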

[14] = biological target: T2, Transient receptor potential cation channel subfamily M member 8; assay: Antagonist activity at human TRPM8 expressed in HEK293 cells assessed as increase in calcium influx at 100 uM incubated for 10 mins prior to WS5 challenge by Fluo-4-AM dye based fluorescence assay relative to WS5; assay type: cell-based; set-up: scale not given: the % may be the effect or the level left
Outline: (§5)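 hTRPM8-HEK293 cells loaded with Fluo-4AM (2 µM, 45 min). Test compound pre-incubated 10 min before WS5 standard agonist. FlexStation fluorescence at 485/538 nm. ΔRFU given as % of WS5 response after DMSO vehicle subtraction. N = 3. IC50 from dose-response curves.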
Target sequence in this assay (Q7Z2W7 whole entry, looked up): as above

[15] = biological target: T1, Transient receptor potential cation channel subfamily A member 1; assay: Modulating activity at human TRPA1 expressed in HEK293 cells assessed as desensitization of CA-induced increase in Ca2+ influx at 10 uM measured within 10 mins by Fluo-4-AM dye based fluorescence assay; assay type: cell-based
Outline: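 hTRPA1-HEK293 cells with Fluo-4AM. Real-time fluorescence recorded for 10 min after compound addition (10 µM), followed by challenge with cinnamaldehyde (30 µM) to assess desensitization of the agonist response.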

[16] = test system: Transient receptor potential cation channel subfamily A member 1 (Homo sapiens), O75762 [F944A]; assay: Agonist activity at human TRPA1 Phe944Ala mutant expressed in HEK293 cells assessed as Ca2+ influx at 100 uM by fluorescence assay; assay type: cell-based
Outline: (§6)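 HEK293 cells stably expressing hTRPA1 point mutants, made by FuGENE 6 transfection, G418 (0.5 mg ml-1) selection and single-cell cloning, grown in DMEM with 25 mM HEPES, 10% FBS and geneticin. Ca2+ influx was read by Fluo dye fluorescence at room temperature, with calcimycin added at the end. Response was ΔRFU as % of calcimycin, with the DMSO vehicle subtracted.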

[17] = test system: Transient receptor potential cation channel subfamily A member 1 (Homo sapiens), O75762 [F909A]; assay: Agonist activity at human TRPA1 Phe909Ala mutant expressed in HEK293 cells assessed as Ca2+ influx at 100 uM by fluorescence assay; assay type: cell-based; outline: as §6
[18] = test system: Transient receptor potential cation channel subfamily A member 1 (Homo sapiens), O75762 [C621A]; assay: Agonist activity at human TRPA1 […] mutant expressed in HEK293 cells assessed as Ca2+ influx at 100 uM by fluorescence assay; assay type: cell-based
Chain of Transient receptor potential cation channel subfamily A member 1 (Homo sapiens), O75762 [C621A] (O75762 whole entry C621A): as the sequence (O75762 whole entry F909A) above, with C621A, A909F counted along it

[19] = test system: Transient receptor potential cation channel subfamily A member 1 (Homo sapiens), O75762 [F944A]; assay: Agonist activity at human TRPA1 Phe944Ala mutant expressed in HEK293 cells assessed as Ca2+ influx at 10 uM by fluorescence assay; assay type: cell-based; outline: as §1
[20] = biological target: T1, Transient receptor potential cation channel subfamily A member 1; assay: Agonist activity at human TRPA1 in WI38 cells assessed as increase in calcium influx by Fluo-4-AM dye based fluorescence assay; assay type: cell-based
[21] = test system: Transient receptor potential cation channel subfamily A member 1 (Homo sapiens), O75762 [F909A]; assay: Agonist activity at human TRPA1 Phe909Ala mutant expressed in HEK293 cells assessed as Ca2+ influx at 10 uM by fluorescence assay; assay type: cell-based; outline: as §1
[22] = test system: Transient receptor potential cation channel subfamily A member 1 (Homo sapiens), O75762 [F909A]; assay: Agonist activity at human TRPA1 Phe909Ala mutant expressed in HEK293 cells assessed as Ca2+ influx at 30 uM by fluorescence assay; assay type: cell-based; outline: as §1
[23] = biological target: T2, Transient receptor potential cation channel subfamily M member 8; assay: Antagonist activity at human TRPM8 expressed in HEK293 cells assessed as inhibition in WS5-induced increase in calcium influx incubated for 10 mins prior to WS5 challenge by Fluo-4-AM dye based fluorescence assay; assay type: cell-based; outline: as §5
Target sequence in this assay (Q7Z2W7 whole entry): as the sequence (Q7Z2W7 whole entry, looked up) above

In the case of `CN1CCC[C@H]1c1cccnc1` [NICOTINE], the Activity [1] is reported as “Active”, the EC50 ([2]; read-out: EC50) is reported as 2 µM and the EC50 [3] is reported as 10 µM.
For `O=C(NCc1ccc(Cl)cc1)[C@@H]1CCCN1S(=O)(=O)c1ccc(F)cc1`, the Activity [4] was “inactive”, the IC50 [5] was 10 µM and the Activity [6] was “inactive”.
With `O=C(/C=C/c1ccc(F)cc1)Nc1ccccc1C(=O)O` the pKa [7] was 3.4, the Activity [8] was “Active” and the EC50 ([2]; read-out: EC50) was 30 µM. The Activity [9] was “inactive”, the Activity [10] was “Active” and the Activity [11] was “inactive”. The Activity [12] was 37%, the IC50 [5] was 26 µM and the Activity [13] was 13%. The Activity [14] was 61% and the Activity [15] was “Active”.
For `CC1CCC(C(C)C)C(O)C1` (stereo not drawn) [MENTHOL], the Activity [16] was “inactive”, the EC50 ([2]; read-out: EC50) was 30 µM and the EC50 [3] was 95 µM. For the same compound, the Activity [17] was “inactive” and the Activity [18] was “inactive”.
With `O=C(O)c1ccccc1Nc1cccc(C(F)(F)F)c1` [FLUFENAMIC ACID] the EC50 ([2]; read-out: EC50) was 7 to 57 µM, the EC50 ([2]; read-out: pEC50 (converted)) was 6.92 µM and the Activity [19] was “inactive”. For the same compound, the EC50 [20] was 24 µM and the Activity [21] was “Active”.
`O=C(O)Cc1ccccc1Nc1c(Cl)cccc1Cl` [DICLOFENAC] gave an EC50 ([2]; read-out: EC50) of 56 µM, an EC50 ([2]; read-out: pEC50 (converted)) of 63.1 µM and an EC50 [20] of 210 µM. For the same compound, the Activity [22] was “Active”.
In the case of `O=C(/C=C/c1ccccc1Cl)Nc1ccccc1C(=O)O`, the pKa [7] is reported as 3.4, the Activity [8] is reported as “Active” and the IC50 [23] is reported as 21 µM. The EC50 ([2]; read-out: EC50) was 42 µM, the Activity [9] was “inactive” and the Activity [10] was “Active”. For the same compound, the Activity [11] was “inactive”, the Activity [12] was 44% and the IC50 [5] was 11 µM. The Activity [13] was 5%, the Activity [14] was 25% and the Activity [15] was “Active”.
